# Experimental data pooled from the literature.
# Compare with care: the assays were run in different laboratories.
Structure (SMILES),system,conditions,quantity,result
CC(C)(O)c1ccccc1-c1ccc2[nH]c(/C=C/c3ccc(C(F)(F)F)cc3)nc2c1,"male human, plasma","oral, 15 mg, single dose, fasted",AUC(0-t),1010 ng·h/mL
CC(C)(C)c1ccc(O)c(CN(Cc2cc(C(C)(C)C)ccc2O)C2CCC(NC(N)=O)CC2)c1 (stereo not shown),"male C57BL/6 mouse, brain","oral, 10 mg/kg, single dose",tissue/plasma ratio,0.64
CN(C(=O)n1cnc(-c2ccc[n+]([O-])c2)c1)C1CCCCC1,"male cynomolgus monkey, plasma","oral, 0.3 mg/kg",Tmax,2 h
O=C(O)C1CCN(c2ncc(-c3ccc4c(c3)OCCCO4)s2)CC1,"male Swiss mouse, brain","oral, 30 mg/kg, single dose",tissue/plasma ratio,0.028
Cn1c(=O)oc2ccc(-c3ccc(C[C@@H](C#N)NC(=O)[C@@H]4CNCCCO4)cc3)cc21,"male human, plasma","oral, 50 mg, single dose, healthy volunteers",AUC,17.6 µM·h
Fc1ccc(COC2CCN(Cc3ccc4[nH]cnc4c3)CC2)cc1F,"mouse, brain","intraperitoneal, 5 mg/kg",unbound tissue/plasma ratio,3.7
COc1cc(C(=O)NC2CCN(C)CC2)c(F)cc1Nc1ncc(C(F)(F)F)c(Oc2cccc3c2C(=O)N(C)C3)n1,"human, plasma","oral, 25 mg, multiple doses, once daily, steady state, patients",AUC,5.1 µM·h
CCc1nc2c(C)cc(N3CCN(CC(=O)N4CC(O)C4)CC3)cn2c1N(C)c1nc(-c2ccc(F)cc2)c(C#N)s1,"human, plasma","oral, 150 mg, fed, healthy volunteers",AUC(0-inf),6400 ng·h/mL
COc1ccc([C@@H]2CN(C(=O)[C@@H](O)CO)C[C@@]2(C)[C@@H](C)O)cc1OC1CN(c2ccc(C)cn2)C1,"human, plasma","oral, 0.1 mg, single dose, healthy volunteers",AUC(0-inf),59.1 ng·h/mL
CC(C)n1cc(C#N)c2cc(-n3cc(C(=O)O)cn3)ccc21,"human, plasma","oral, 400 mg, single dose, fasted, healthy volunteers",AUC(0-inf),92000 ng·h/mL
